UPR CHOP act: apoptotic UPR (CHOP) activation. CHO-CHOP luciferase reporter, luminescence; percent of tunicamycin response over DMSO baseline. AID 449763. activation, % at 10 µM. 0.34% of 330,000 active;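 active = at 10 µM dose, activation of 40% or more, normalized to positive control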;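 note: 100% = tunicamycin at 10 µg/mL and 0% = DMSO alone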
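Test system: CHO CHOP reporter cells. Input: 500 CHO-CHOP cells per well. Medium: F12 with 10% FBS. Technique: luciferase luminescence. Measure: percent activation relative to tunicamycin control. Dosing: 10 µM compound, 0.5% DMSO. Timing: 16-18 h cell attachment, then 6 h compound exposure, 37 °C.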
Granule exo inh: lytic granule exocytosis inhibition; TALL-104 LAMP-1 surface exposure, flow cytometry; cells stimulated with thapsigargin and PMA; inhibition, % at 10 µM; 0.66% of 360,000 active; AID 651702;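 active = inhibition above about 55%, limit read from the data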
UPR XBP1 act: activators of adaptive arm of unfolded protein response (XBP1); CHO-XBP1 luciferase reporter, IRE1-XBP1 UPR activation, luminescence; percent of tunicamycin response, DMSO as zero; activation, % at 20 µM; 0.33% of 330,000 active;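 active = versus positive control, 20 µM dose yields 30% or more activation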;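 note: 100% = tunicamycin at 10 µg/mL and 0% = DMSO only wells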
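Assay system: IRE1-XBP1 luciferase reporter CHO line. Input: 1000 cells/well. Buffer or medium: F12 with 10% serum. Doses: 20 µM, 1% DMSO. Times: overnight seeding at 37 °C, 6 h compound treatment at 37 °C. Technique: Steady-Glo luciferase glow luminescence, 10 min after reagent addition.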
ABHD5 PLIN5 PPI: ABHD5-PLIN5 protein interaction inhibition; inhibition, % at 4 µM; AID 602281; 0.78% of 360,000 active; Split G. princeps luciferase complementation, luminescence, 4 h; Q00G26+Q8WTS1;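 active = inhibition above the mean inhibition across every tested compound plus 3 SD, cut at about 22% in these data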;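 note: 0% = DMSO only wells and the 100% control is not disclosed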
Target sequence (Q00G26 whole entry, looked up): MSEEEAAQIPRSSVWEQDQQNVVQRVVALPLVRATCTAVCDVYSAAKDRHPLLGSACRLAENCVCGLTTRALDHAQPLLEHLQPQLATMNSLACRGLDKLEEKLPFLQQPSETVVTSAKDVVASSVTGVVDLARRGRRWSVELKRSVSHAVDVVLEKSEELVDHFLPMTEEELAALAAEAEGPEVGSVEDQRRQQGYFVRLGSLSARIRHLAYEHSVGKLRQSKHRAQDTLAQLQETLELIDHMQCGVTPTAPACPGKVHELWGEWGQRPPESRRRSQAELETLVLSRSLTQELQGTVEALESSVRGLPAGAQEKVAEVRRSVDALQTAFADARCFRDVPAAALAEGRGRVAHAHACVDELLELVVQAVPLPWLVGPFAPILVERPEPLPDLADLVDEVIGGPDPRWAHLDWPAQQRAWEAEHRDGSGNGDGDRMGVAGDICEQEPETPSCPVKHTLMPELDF
Target sequence (Q8WTS1 whole entry, looked up): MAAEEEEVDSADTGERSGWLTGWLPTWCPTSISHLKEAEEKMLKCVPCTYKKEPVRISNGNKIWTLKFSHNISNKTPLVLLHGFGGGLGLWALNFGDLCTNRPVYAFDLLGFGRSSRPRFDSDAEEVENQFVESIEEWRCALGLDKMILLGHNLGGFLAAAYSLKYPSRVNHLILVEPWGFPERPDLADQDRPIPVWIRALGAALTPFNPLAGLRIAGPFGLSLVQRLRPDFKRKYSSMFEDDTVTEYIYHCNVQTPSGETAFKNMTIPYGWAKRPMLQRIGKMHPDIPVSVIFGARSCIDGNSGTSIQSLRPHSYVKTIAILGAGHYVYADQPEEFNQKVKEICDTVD
Mdm2 MdmX PPI: human Mdm2/MdmX binding inhibition; AID 485346; O15151+Q00987; inhibition, % at 8 µM; 3% of 330,000 active; SaOS-2 split-luciferase Mdm2/MdmX complementation, luminescence;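 active = inhibition of at least 50% at 8 µM in the primary screen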
Mdm2 MdmX conf: confirmation of human Mdm2/MdmX interaction inhibitors. AID 489028. 55% of 10,000 active. inhibition, % at 8 µM. Mdm2-MdmX binding, luminescent assay. shares compounds with Mdm2 MdmX PPI; in the data active = inhibition above about 40%
FLuc counter: full-length luciferase inhibition in Mdm2/MdmX counter-screen | 77% of 6,200 active | shares compounds with Mdm2 MdmX PPI | SaOS-2 full-length luciferase counterscreen, luminescence | inhibition, % at 8 µM;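 active = mean inhibition at 8 µM reaching about 37%, which flags the compound as non-specific, limit read from the data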;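 note: p53-null SaOS-2 cells with luciferase driven by a doxycycline-inducible promoter; compound on cells about two nights before reading with doxycycline added after day one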
Numbers without * were called inactive; x = no result given. In the library only some 4% were active in any assay of this set; here they are far more common.

SMILES	UPR CHOP act	Granule exo inh	UPR XBP1 act	ABHD5 PLIN5 PPI	Mdm2 MdmX PPI	Mdm2 MdmX conf	FLuc counter
CNC(=O)C(=O)NCCN1CCN(C(=O)c2ccc([N+](=O)[O-])cc2)CC1	0	3	3	-1	-4	x	x
CC(=O)NCC(=O)N(c1c(C)n(C)n(-c2ccccc2)c1=O)C1(C(=O)NC2CCCC2)CCCCC1	2	-2	-2	3	0	x	x
COCCN(CC(=O)NCc1ccc(F)cc1)C(=O)CCC(=O)Nc1ccccn1	-2	-1	-4	-11	15	x	x
CCOc1ccccc1/C=N/NC(=O)Cc1csc(Nc2cccc(C(F)(F)F)c2)n1	-1	-3	2	-9	12	x	x
Cc1ccc2nc3c(c(Nc4cccc(O)c4)c2c1)CCC3	-4	6	2	0	60*	34	x
CCOc1cc(N(CC)CC)ccc1/C=C(/C#N)c1nc2ccccc2[nH]1	6	3	10	2	51*	47*	92*
CCOC(=O)C1CCN(c2ccccc2CN2CCN(c3ccccc3OCC)CC2)CC1	2	34	-7	7	63*	38	71*
COc1ccc2cc3cc(C(=O)NCCN4CCN(c5ccccc5F)CC4)oc3nc2c1	1	1	5	6	57*	14	x
Cc1ccc(NC(=O)CNc2cccc(S(=O)(=O)N3CCOCC3)c2)cc1F	2	-6	-2	-6	34	x	x
Cn1c(=O)n(C)c2cc([N+](=O)[O-])c(N3CCN(S(=O)(=O)c4ccc(C(C)(C)C)cc4)CC3)cc21	14	2	4	0	60*	38	70*
CCCCN(C(=O)c1ccco1)c1nnc(-c2cc(OC)c(OC)c(OC)c2)s1	1	-1	1	1	5	x	x
Cc1cc(C)cc(N(CCC(=O)Nc2nnc(C3CC3)s2)S(=O)(=O)c2ccc(Cl)cc2)c1	1	-5	-2	4	51*	60*	76*
CCOC(=O)c1ccc(NC(=O)CC2S/C(=N/N=C/c3c[nH]c4ccccc34)NC2=O)cc1 (stereo not given)	2	12	3	17	35	x	x
O=C(CN1C(=O)CS/C1=C\c1nc(-c2ccc(Cl)cc2)cs1)Nc1cccnc1Cl	1	9	13	-4	79*	19	x
Cc1cc(=O)oc2cc(OCC(=O)N3c4ccccc4CC3C)ccc12 (stereo not given)	2	-4	7	2	51*	62*	46*
CC1(C)CC(NC(=O)c2ccccc2)CC(C)(C)N1	2	-1	-2	7	10	x	x
CCCCCCCCCCCCN1[C@@H](CC(=O)O)c2cc(C(F)(F)F)ccc2S1(=O)=O	1	-3	3	-4	7	x	x
CO/N=C(\c1nonc1N)N1CCN(c2ccc([N+](=O)[O-])cc2Cl)CC1	-1	-4	-1	0	-8	x	x
Cc1ccc(C(=O)Nc2ccc(C(=O)N3CCCCC3C)cc2)cc1 (stereo not given)	0	1	1	10	20	x	x
C#CCOCCOCCOCCNc1nc(N2CCN(C(=O)CCCCCCCCCCNC(=O)[C@H]([C@@H](C)CC)n3cc(CCCCN=C(N)N)nn3)CC2)nc(N2CCN(C(=O)CCCCCCCCCCNC(=O)[C@H](CCCN=C(N)N)n3cc(C[C@@H](C)CC)nn3)CC2)n1	7	x	11	x	-23	x	x
COc1ccc(-c2[nH]ncc2N=Nc2ccccc2)cc1	2	1	2	-5	66*	58*	85*
Cc1cc(/C=C2\SC(=Nc3ccc(F)cc3)NC2=O)c(C)n1-c1ccc(S(N)(=O)=O)cc1	-2	4	4	18	61*	47*	59*
O=C(Nc1ccccc1-c1nnc(SCc2ccc(Cl)cc2)o1)c1ccccc1	1	-2	1	-2	14	x	x
Cc1nc2cc(NC(=O)COc3ccccc3C#N)ccc2n1-c1ccccc1	-3	-1	-6	4	5	x	x
Nc1ccccc1C#CC(=O)c1ccccc1	-5	2	-8	-5	96*	63*	55*
Cc1ccc(N2CN(CCC3=CCCCC3)CNC2=S)cc1	-1	-2	-1	-2	-5	x	x
